Consider four compounds from paper PMC4805780 (International Journal for Parasitology: Drugs and Drug …, 2016).

Entries after “also recorded” stand apart in the source; their conditions may differ. Read-outs that look alike come from different tables or passages of the source.

What is called inhibition is the drop in the measured response relative to a control, in per cent. As a reminder, the IC50 is the point on the concentration scale where inhibition reaches its midpoint.

For one data set, the target named is T1, HcPMT1 (Haemonchus contortus, UniProt A0A2Z1FIB9).
T1 sequence (A0A2Z1FIB9 1-349): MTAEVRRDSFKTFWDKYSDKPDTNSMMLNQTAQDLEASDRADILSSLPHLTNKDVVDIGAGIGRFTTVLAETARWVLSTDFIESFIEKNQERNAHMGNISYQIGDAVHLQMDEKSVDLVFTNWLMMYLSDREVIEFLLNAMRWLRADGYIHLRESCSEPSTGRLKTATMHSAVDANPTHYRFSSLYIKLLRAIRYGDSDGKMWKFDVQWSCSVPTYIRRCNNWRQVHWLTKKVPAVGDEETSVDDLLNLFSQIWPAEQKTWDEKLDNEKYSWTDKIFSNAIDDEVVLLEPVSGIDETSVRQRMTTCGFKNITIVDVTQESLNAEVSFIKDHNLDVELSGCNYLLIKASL
The data set can be described thus: Methyltransferase HT activity kit assay, HcPMT1 as sole enzyme. It counts as biochemical.

In data set [1] the target is T2, HcPMT1 + HcPMT2 combination (Haemonchus contortus, UniProt A0A2Z1FIB9+U5HK48).
T2 sequence (A0A2Z1FIB9 1-349): T1 sequence (A0A2Z1FIB9 1-349)
T2 sequence (U5HK48 3-433): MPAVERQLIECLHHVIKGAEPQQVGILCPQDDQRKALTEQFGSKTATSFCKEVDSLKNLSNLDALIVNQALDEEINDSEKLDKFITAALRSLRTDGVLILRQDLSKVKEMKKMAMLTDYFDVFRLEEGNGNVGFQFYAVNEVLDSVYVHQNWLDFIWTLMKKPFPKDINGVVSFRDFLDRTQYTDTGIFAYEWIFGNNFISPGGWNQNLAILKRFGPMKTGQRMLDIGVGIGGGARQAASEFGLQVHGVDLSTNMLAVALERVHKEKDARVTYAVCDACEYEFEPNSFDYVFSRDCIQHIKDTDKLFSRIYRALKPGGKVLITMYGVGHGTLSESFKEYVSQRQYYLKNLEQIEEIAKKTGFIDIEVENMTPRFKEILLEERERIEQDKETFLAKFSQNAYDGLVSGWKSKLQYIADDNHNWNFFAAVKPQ
The data set can be described thus: Methyltransferase HT activity kit assay, HcPMT1 + HcPMT2 combination. Type of data set: biochemical. The following applies: for IC50: read-out: HcPMT1 + HcPMT2 Activity inhibition IC50, 11 μg/ml each enzyme, 95 μM SAM, 160 μM phosphoethanolamine. In short, it runs like this:
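His-tagged recombinant HcPMT1 and HcPMT2 from E. coli BL21-CodonPlus-DE3-RIL, Ni-affinity purified, dialysed in 5 mM Hepes-KOH pH 7.8 with 0.5 mM DTT. Fluorescent SAM-dependent methyltransferase kit, 11 µg/ml each enzyme, 95 µM SAM, 160 µM phosphoethanolamine. Rising test compound from DMSO stock; DMSO-only reactions as uninhibited. Triplicate, 24 °C, 45 min shaking, then kit positive-control mix 10 min. Isopropanol stop; fluorescence 380ex/520em. % inhibition against uninhibited mean RFU; IC50 by nonlinear regression.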

The test system of data set [2] is H. contortus third-stage (L3) larvae. The data set can be described thus: Anthelmintic effect on motility of third-stage larvae in culture. Details: species or system Haemonchus contortus. The following applies: for anthelmintic effect against larvae: data not shown. In outline: (§1)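 Adult females freshly taken from goat abomasum, or L3 larvae Baermann-extracted from 10-day, 21 °C faecal cultures; both PCR-confirmed as H. contortus. 100 worms per dish, in triplicate, in 20 ml RPMI-1640 with 2% glucose and antibiotics, pH 6.8. Rising test-compound concentrations, with DMSO and untreated controls; 37 °C, 5% CO2, 36 h. Worms light-stimulated 5 min at 37 °C. 50 scored per dish as very motile, sluggish or immotile. IC50 from % non-motile by nonlinear regression.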

The subject of data set [3] is adult H. contortus female worms. The data set can be described thus: Anthelmintic effect on motility of adult female worms in culture. Details: species or system Haemonchus contortus. The following applies: for anthelmintic effect against adult worms: all concentrations up to a maximum of 80 μM. In outline: as §1
For the next data set, the system named is P. falciparum PMT. As to conditions: previous studies ref Bobenchik et al., 2013; cited from earlier work.
For a further data set, the system named is P. falciparum. As to conditions: ref Bobenchik et al., 2013; cited from earlier work.
The test system of a further data set is MonoMac6 cells. The data set can be described thus: WST-1 cytotoxicity assay in mammalian cells. It counts as cell-based, human. The following applies: read-out: cytotoxic IC50; mammalian monocytic cells, 48 h. In outline:
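MonoMac6 cells seeded at 10⁴/well in phenol-red-free RPMI-1640 with 10% FCS, 2.05 mM L-glutamine, nonessential amino acids, OPI supplement and 1% penicillin-streptomycin. Test compound at rising concentrations in triplicate, with DMSO-only controls; 48 h, 37 °C, 5% CO2. WST-1 added, 1 h at 37 °C. Supernatant transferred and formazan read as absorbance at 420 nm.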
On the technique in general: Formazan colour is commonly taken as a measure of viable cells.

The mark [4] stands for this setting: all concentrations up to a maximum of 80 μM.

Regarding `S=C(CSc1ccccc1)Nc1cccc2ccccc12` [NSC-158011, N-naphthalen-1-yl-2-phenylsulfanylethanethioamid], on HcPMT1, the “inhibitory effect against the activity of HcPMT1 as the sole enzyme” value was “did not have any significant inhibitory effect; also recorded: had no inhibitory effect”. The inhibition at 15 µM in data set [1] (read-out: maximum inhibition of combined activity of HcPMT1 and HcPMT2) was 12%. Moreover, in data set [2] (setting [4]), the “anthelmintic effect against larvae” value is recorded as “did not show any anthelmintic effect”. In addition, in data set [3] (data not shown), the “anthelmintic effect against adult worms” value is given as “did not show any anthelmintic effect”. Besides, the “inhibitory effect against catalytic activity of P. falciparum PMT” value with P. falciparum PMT is given as “significant inhibitory effect”. Besides, the “antiparasitic activity against P. falciparum” value with P. falciparum is on record as “significant antiparasitic activity”.

As to “Hydrazinecarbothioamide, N,N-dipropyl- 2-(2-pyridinemethylene)-, (N,N,S)-copper(II) chloride complex, (SP-4-3)- [NSC-641296]”, the IC50 at HcPMT1 (read-out: HcPMT1 Activity inhibition IC50, HcPMT1 alone, 95 μM SAM, 160 μM phosphoethanolamine) stood at 8.3 ± 1.1 µM; in data set [1], 5.1 ± 1.8 µM; with MonoMac6 cells, 29 ± 2.1 µM. Moreover, the “concentration with highest inhibitory effect on HcPMT1 and HcPMT2 activity” value in data set [1] is 8 µM. The “concentration from which significant decrease in very motile larvae was observed” value in data set [2] (36 h, P < 0.05) came to 4 µM. Also, in data set [2] (MonoMac6 IC50 vs larvae IC50), the “cytotoxic IC50 relative to anthelmintic IC50 against larvae” value worked out at 2 fold. Also, the “percentage of sluggishly motile larvae relative to very motile” value in data set [2] (above 4 μM, 36 h) is listed as “at least 2.7 fold”. Besides, in data set [2] (at 22 μM, larvae, 36 h), the “percentage of immotile worms relative to very motile worms” value was found to be 4 fold. The “percentage of sluggishly motile worms relative to very motile” value in data set [2] (from 14 μM and above, larvae, 36 h) was “at least 3 fold”. In addition, the “cytotoxic IC50 relative to anthelmintic IC50 against adult worms” value in data set [3] (MonoMac6 IC50 vs adult worm IC50) was 4 fold. The “percentage of immotile worms relative to motile worms” value in data set [3] (at 8 μM and above, adult worms, 36 h) was “at least 2 fold”. The “change in number of motile adult worms” value in data set [3] (at 8 μM, 36 h) is “decrease by half”.

Regarding `O=C1C=C(NCCc2cc(Br)c(O)c(Br)c2)C(=O)c2ncccc21` [NSC-668394, 5,8-Quinolinedione, 7-[[2-(3,5-dibromo-4-hydroxyphenyl)ethyl]amino]-], at HcPMT1, the IC50 is 5.9 ± 0.9 µM. In data set [1], the “concentration with highest inhibitory effect on HcPMT1 and HcPMT2 activity” value stood at 5 µM; the IC50 was found to be 2.8 ± 0.6 µM. In data set [2] (up to 60 μM), the “anthelmintic effect against larvae” value is given as “did not show any anthelmintic activity”. Further, the “anthelmintic effect against adult H. contortus” value in data set [3] (up to 60 μM, data not shown) is reported as “did not show any anthelmintic activity”.

Consider `CC(=NNC(=[Se])N1CC2CCC(CC2)C1)c1ccccn1` [NSC-323241, 3-Azabicyclo[3.2.2]nonane-3-carboselenoic acid, [1-(2-pyridinyl)ethylidene]hydrazide], for which the “inhibitory effect against the activity of HcPMT1 as the sole enzyme” value on HcPMT1 was “did not have any significant inhibitory effect; also recorded: had no inhibitory effect”. Besides, the inhibition at 12 µM in data set [1] (read-out: maximum inhibition rate of combined activity of HcPMT1 and HcPMT2) was 21%. For the same compound, the “anthelmintic effect against larvae” value in data set [2] (setting [4]) was “did not show any anthelmintic effect”. In addition, the “anthelmintic effect against adult worms” value in data set [3] (data not shown) is on record as “did not show any anthelmintic effect”. Also, the “inhibitory effect against catalytic activity of P. falciparum PMT” value in the data set with P. falciparum PMT is recorded as “significant inhibitory effect”. The “antiparasitic activity against P. falciparum” value in the data set with P. falciparum is on record as “significant antiparasitic activity”.
